Assay results taken from ChEMBL document CHEMBL1142953, “Calcitonin gene-related peptide analogues with aza and indolizidinone amino acid residues reveal conformational requirements for antagonist activity at the human calcitonin gene-related peptide 1 receptor” (J Med Chem, 2007).
Calls of active or inactive are those of the source. No cut-off for these calls is given here.

Experiments:
Format in all cases: functional, cell-based
[1] = molecular target: Calcitonin gene-related peptide type 1 receptor (Homo sapiens, UniProt O60894+Q16602); experiment: (§1) Antagonist activity against human CGRP1 expressed in HEK293 cells assessed as inhibition of human alpha-CGRP-promoted cAMP production
Method in brief: (§2)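 HEK293 cells stably expressing CRLR, seeded at 5000 cells/well. Cells preincubated with peptide analogues for 15 min at 37 °C, then stimulated with 0.5 nM α-CGRP for 15 min at 37 °C. cAMP measured with a fluorescence-based kit. Peptides tested up to 100 µM. At least three independent experiments in triplicate, analysed by nonlinear curve fitting; mean ± SEM.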

[2] = molecular target: Calcitonin gene-related peptide type 1 receptor (Homo sapiens) (UniProt Q16602); experiment: as §1; parameters: concentration or dose not given beside the values; details: concentration not given here; method in brief: as §2
[3] = molecular target: Calcitonin gene-related peptide type 1 receptor (Homo sapiens) (UniProt Q16602); experiment: Partial agonist activity at human CGRP1 expressed in HEK293 cells assessed by measuring cAMP production upto 1 uM
Method in brief: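 HEK293 cells stably expressing CRLR were exposed to CGRP27-37 analogues up to 1 µM without α-CGRP. cAMP production was measured with a fluorescence-based kit as the read-out.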

Calcitonin gene-related peptide type 1 receptor (Homo sapiens), sequence (Q16602 whole entry): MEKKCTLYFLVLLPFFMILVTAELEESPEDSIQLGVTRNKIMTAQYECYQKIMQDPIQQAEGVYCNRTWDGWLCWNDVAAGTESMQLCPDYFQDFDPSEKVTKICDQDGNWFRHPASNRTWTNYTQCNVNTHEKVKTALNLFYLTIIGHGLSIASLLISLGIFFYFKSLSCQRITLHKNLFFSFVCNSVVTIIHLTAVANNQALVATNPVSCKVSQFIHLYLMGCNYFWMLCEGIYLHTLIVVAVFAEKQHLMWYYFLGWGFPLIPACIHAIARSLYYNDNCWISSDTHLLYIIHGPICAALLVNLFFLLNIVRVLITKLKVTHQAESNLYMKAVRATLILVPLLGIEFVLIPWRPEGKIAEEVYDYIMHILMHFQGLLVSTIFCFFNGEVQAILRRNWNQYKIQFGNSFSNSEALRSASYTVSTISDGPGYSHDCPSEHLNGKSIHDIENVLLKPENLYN
Calcitonin gene-related peptide type 1 receptor, sequence (Q16602 whole entry, one chain of several): as the sequence (Q16602 whole entry) above

IC50 [1]: 589 nM
inhibition [2]: 69%
Activity [3]: inactive
SMILES: CC(C)[C@H](NC(=O)[C@H](CC(=O)O)NC(=O)[C@@H](NC(=O)[C@@H]1CCCN1C(=O)[C@@H](NC(=O)N(N)Cc1ccccc1)C(C)C)[C@@H](C)O)C(=O)NCC(=O)N1CCC[C@H]1C(=O)N[C@@H](Cc1ccccc1)C(=O)N[C@@H](C)C(=O)N[C@@H](Cc1ccccc1)C(N)=O
